Measurements from ChEMBL document CHEMBL5150073, “Photocaged DNA-Binding Photosensitizer Enables Photocontrol of Nuclear Entry for Dual-Targeted Photodynamic Therapy” (J Med Chem, 2022).
Calls of active or inactive are those of the source. No cut-off for these calls is given here.

What was measured:
[1] = (§1) Stability of compound in human MCF7 cells assessed as esterase-mediated 3-bromo-2-(4-carbamimidoylphenyl)-1H-indole-6-carboxamidine release by measuring cyan fluorescence at 2 uM incubated for 1 hr followed by compound washout and further incubated for 1 hr on heated microscopic stage by DAPI filter based fluorescence analysis; format: ADME, cell-based; details: mcf7, 1 h
Summary of the method: (§2)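 Cells incubated with compound (2 μM) for 1 h, washed once with PBS, then kept a further 1 h in the dark on a heated microscope stage. Nuclear cyan fluorescence imaged with the DAPI filter set at 0 h and 2 h time points.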

MCF7 [2] = assay: (§3) Photocytotoxicity against human MCF7 cells cultured as […] spheroids assessed as fold reduction in diameter of tumor spheroid size at 10 uM incubated for 1 hr followed by washout and irradiation with 480 nm 2.3 J/cm^2 light for 15 mins with 8 J/cm^2 UV irradiation for 5 mins and incubated overnight by cell viability imaging kit based assay; format: functional
Summary of the method: (§4)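 MCF7 spheroids (~300 μm) grown in ultralow-attachment plates. Compound added to medium at 10 μM final for 1 h, then illuminated: 480 nm (15 min, 2.3 J cm⁻²), 480 nm plus UV (5 min, 8.0 J cm⁻²), or UV only. After overnight incubation, stained with a live/dead imaging kit; dead-cell green mean intensity and spheroid diameter assessed.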

MCF7 [3] = assay: Photorelease activity in human MCF7 cells assessed as wintergreen release by measuring bright green fluorescence in nucleus at 3 uM incubated for 1 hr followed by illumination with 1.6 J/cm^2 for 10 mins by EGFP filter based analysis; format: ADME, cell-based; details: mcf7, 1.167 h, time 70 min
Summary of the method: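 MCF7 cells given compound (3 μM) for 1 h, washed once with PBS, imaged. DAPI filter set (ex 350–405, em 415–470 nm) used for Br-DAPI cyan signal; EGFP filter set (ex 450–495, em 500–550 nm) used for WinterGreen green signal. Cells imaged dark, then after 480 nm illumination (10 min, 1.6 J cm⁻²).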

MCF7 [4] = assay: Induction of ROS production in human MCF7 cells assessed as increase in green fluorescence signal at 3 uM irradiated with 480 nm 2.3 J/cm^2 light for 15 mins with 16 J 780 nm 2P laser light for 10 seconds by DCFH2-DA probe based analysis; format: functional, cell-based
Summary of the method: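 MCF7 cells given compound at 3 μM and DCFH2DA (10 μM). Uncaged by 480 nm illumination (15 min, 2.3 J cm⁻²). DCF fluorescence imaged before and after 780 nm two-photon laser exposure (10 s, 16 J).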

Calf thymus DNA [5] = assay: Binding affinity to calf thymus DNA assessed as fold change in fluorescence quenching of 3-bromo-2-(4-carbamimidoylphenyl)-1H-indole-6-carboxamidine; format: nucleic-acid assay; details: Bos taurus
DNA = assay: Induction of DNA (unknown origin) damage in PBS at pH 7.4 assessed as double strand breaks by measuring production of small DNA fragments at 10 uM irradiated with 480 nm 2.3 J/cm^2 light for 15 mins with 8 J/cm^2 UV irradiation for 5 mins by ethidium bromide staining based agarose gel electrophoresis; format: nucleic-acid assay; details: time 20.0 min
Summary of the method: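 Plasmid dsDNA (70 ng pCMV-PARP1-3xFlag-WT, 7146 bp) in PBS pH 7.4 with compound at 10 μM. Illumination: 480 nm for 15 min (2.3 J cm⁻²), then UV 365 nm lamp for 5 min (8.0 J cm⁻²). Samples denatured, run on 1% agarose gel with ethidium bromide. n = 2.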

[6] = Photorelease activity in PBS at pH 7.4 assessed as 3-bromo-2-(4-carbamimidoylphenyl)-1H-indole-6-carboxamidine release by measuring increase in fluorescence intensity at 50 uM in presence of CT-DNA incubated for 3 hrs under dark condition by RP-HPLC analysis; format: functional
Summary of the method: (§5)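 Samples at 50 μM in PBS pH 7.4 were either kept 3 h at 37 °C in the dark or illuminated 20 min at 480 nm (450–495 nm filter, 3.1 J cm⁻²). Analysed by RP-HPLC on a C18 analytical column with absorbance at 345 nm; retention times recorded. n = 2 independent samples.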

[7] = Photorelease activity in PBS at pH 7.4 assessed as wintergreen release at 50 uM in presence of CT-DNA illuminated with 3.1 J/cm^2 480 nm illumination for 20 mins by RP-HPLC analysis; format: functional; summary of the method: as §5
MCF7 [8] = assay: Photocytotoxicity against human MCF7 cells assessed as reduction in cell viability incubated for 1 hr followed by washout and irradiation with 480 nm 2.3 J/cm^2 light for 15 mins with 8 J/cm^2 UV irradiation for 5 mins and measured after 24 hrs by MTT assay; format: functional; details: MCF7, light or radiation study
Summary of the method: (§6)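 Cells (MCF7, A549, HeLa) incubated 1 h with compound (BB probes 0–32 μM, Br-DAPI 0–64 μM) and washed once. Light arms: 480 nm (15 min, 2.3 J cm⁻²) with or without UV (5 min, 8.0 J cm⁻²), or UV only; dark controls unilluminated. Cells kept overnight in growth medium, then MTT read 24 h post-treatment. CC50 taken relative to untreated cells. n = 3.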

MCF7 [9] = assay: as §3, with “as” for “as fold reduction in diameter of”, “shrinkage” for “size”; format: functional; summary of the method: as §4
MCF7 [10] = assay: Induction of DNA damage in human MCF7 cells assessed as double strand breaks by measuring pink foci formation in nucleus at 3 uM incubated for 2 hrs followed by irradiation with 480 nm 2.3 J/cm^2 light for 15 mins with 8 J/cm^2 UV irradiation for 5 mins by gammaH2A.X antibody/Alexa 488/DAPI staining based fluorescence analysis; format: functional, cell-based
Summary of the method: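 MCF7 cells treated with compound at 3 μM, then illuminated with 480 nm (15 min, 2.3 J cm⁻²) plus UV (5 min, 8.0 J cm⁻²), or with UV alone. Left 2 h, fixed, stained with Alexa 488-tagged γH2AX antibody and DAPI counterstain. Nuclear foci imaged.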

[11] = Induction of ROS production in PBS at pH 7.4 at 1 uM irradiated with 480 nm 2.3 J/cm^2 light for 15 mins with 8 J/cm^2 UV irradiation for 5 mins by DCFH2-DA probe based analysis; format: functional; details: time 20.0 min
[12] = as §1, with “A549” for “MCF7”; format: ADME, cell-based; details: a549, 1 h; summary of the method: as §2
MCF7 [13] = assay: Photocytotoxicity against human MCF7 cells assessed as cell death by measuring increase in green fluorescence incubated for 1 hr followed by washout and irradiated with 480 nm 2.3 J/cm^2 light for 15 mins with 48 J 780 nm 2P laser light for 30 seconds and further incubated for 2 hrs by cell viability imaging kit based assay; format: functional; details: dose 0-8 µM, DDE = dose-dependent effect
Summary of the method: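 MCF7 cells given compound at 4 μM. Illuminated with 480 nm light (15 min, 2.3 J cm⁻²) plus 780 nm two-photon laser (30 s, 48 J). Stained 2 h later with a live/dead imaging kit: green dead-cell stain (EGFP filter), blue total-cell stain (DAPI filter). n = 3.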

MCF7 [14] = assay: Photocytotoxicity against human MCF7 cells assessed as reduction in cell viability incubated for 1 hr followed by washout and irradiation with 480 nm 2.3 J/cm^2 light for 15 mins and measured after 24 hrs by MTT assay; format: functional; details: MCF7, light or radiation study; summary of the method: as §6
Calf thymus DNA [15] = assay: Binding affinity to calf thymus DNA assessed as dissociation constant by fluorescence based analysis; format: nucleic-acid assay, Bos taurus
Summary of the method: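 Fluorescence titration: compound at 20 μM in PBS pH 7.4, calf thymus DNA added in 10 μM steps until emission plateaued (~60 μM). Excitation 345 nm, emission 350–650 nm. KD obtained by fitting a one-site total saturation binding model (nonspecific binding proportional to ligand). Triplicate independent samples.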

[16] = Induction of ROS production in PBS at pH 7.4 at 1 uM irradiated with 480 nm 2.3 J/cm^2 light for 15 mins with 2-photon irradiation by DCFH2-DA probe based analysis; format: functional

Q: With `CC1=CC(C)=[N+]2C1=C(COC(=O)/N=C(\N)c1ccc3c(Br)c(-c4ccc(C(=N)N)cc4)[nH]c3c1)c1c(C)cc(C)n1[B-]2(C)C` as the compound, how does the Stability [1] read?
A: Stable

Q: And the “fold change (FC)” value (MCF7 [2])?
A: 5

Q: And the Drug metabolism (MCF7 [3])?
A: Metabolite_Notdetected

Q: And the Activity (MCF7 [4])?
A: Active

Q: And the fold change (FC) (Calf thymus DNA [5])?
A: 4

Q: What about the Activity (DNA) of the same compound?
A: Active

Q: And the Drug metabolism [6]?
A: Metabolite not detected

Q: What about the Drug metabolism [7] of the same compound?
A: Metabolite not detected

Q: What about the CC50 (MCF7 [8]) of the same compound?
A: 0.47 µM

Q: And the Activity (MCF7 [9])?
A: Active

Q: What about the Activity (MCF7 [10]) of the same compound?
A: Active

Q: And the Activity [11]?
A: Active

Q: What about the Stability [12] of the same compound?
A: Stable

Q: And the Activity (MCF7 [13])?
A: Dde

Q: And the CC50 (MCF7 [14])?
A: 4 µM

Q: And the Kd (Calf thymus DNA [15])?
A: 6 µM

Q: And the Activity [16]?
A: Active
